Test results reported in ChEMBL document CHEMBL1134602, “A new class of symmetric bisbenzimidazole-based DNA minor groove-binding agents showing antitumor activity” (J Med Chem, 2001).

Assays:
A2780 = assay: Antitumor activity of compound for 96-h exposure in A2780 human ovarian cell line; assay type: functional, cell-based; settings: A2780, 96 h
Summary of the method: (§1)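 Cells grown as monolayers in DMEM with 10% fetal bovine serum, 2 mM glutamine and 0.5 µg/mL hydrocortisone, in 6% CO2. Seeded at 3000-5000/well and attached overnight. Serial drug dilutions (compound dissolved in 10% DMSO) added to quadruplicate wells, 96 h. Fixed with TCA, stained with SRB, absorbance read at 540 nm. IC50 is the concentration giving 50% of control absorbance. Resistance factor is resistant-subline IC50 divided by parent IC50.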

SK-OV-3 [1] = assay: Antitumor activity of compound for 96-h exposure in SKOV-3 human ovarian cell line; assay type: functional, cell-based; settings: SK-OV-3, 96 h; summary of the method: as §1
A2780cisR = assay: Antitumor activity of compound for 96-h exposure in A2780cisR (acquired resistance to cisplatin) human ovarian cell line; assay type: functional, cell-based; summary of the method: as §1
CH1 [2] = assay: Antitumor activity of compound for 96-h exposure in CH1 human ovarian cell line; assay type: functional, cell-based; settings: CH1, 96 h; summary of the method: as §1
Mus musculus [3] = assay: Activity was determined in sc human tumor xenograft (hallow fiber) assays, adult female nude mice; assay type: functional
Mus musculus [4] = species on record: Mus musculus; assay: Total score was determined, adult female nude mice; assay type: functional
Mus musculus [5] = assay: Activity was determined in ip human tumor xenograft (hallow fiber) assays in adult female nude mice; assay type: functional
SK-OV-3 [6] = assay: Growth inhibitory activity of compound for 2-h exposure in SKOV-3 cell line; assay type: functional, cell-based; settings: Homo sapiens, SK-OV-3, 2 h
Summary of the method: (§2)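 SKOV-3 monolayers treated with serially diluted drug in quadruplicate wells. Drug aspirated after 2, 6 or 24 h and replaced with fresh medium for the rest of a 96-h period. Growth measured by TCA fixation, SRB staining and absorbance at 540 nm. IC50 is the concentration halving mean absorbance relative to untreated controls.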

SK-OV-3 [7] = assay: Growth inhibitory activity of compound for 24-h exposure in SKOV-3 cell line; assay type: functional, cell-based; settings: Homo sapiens, SK-OV-3, 24 h; summary of the method: as §2
OVCAR-3 = assay: In vivo antitumor activity was determined after a dose of 4.5 mg/kg (ip) using hollow fiber assay against OVCAR-3 human ovarian carcinoma cells (ip-implanted fibers); assay type: functional
SK-OV-3 [8] = assay: Growth inhibitory activity of compound for 6-h exposure in SKOV-3 cell line; assay type: functional, cell-based; settings: Homo sapiens, SK-OV-3, 6 h; summary of the method: as §2
[9] = Resistance factor was determined using the ratio of resistance of resistant cell line and its parent cell line
SK-OV-3 [10] = assay: Growth inhibitory activity of compound for 96-h exposure in SKOV-3 cell line; assay type: functional, cell-based; settings: Homo sapiens, SK-OV-3, 96 h; summary of the method: as §1
CH1 [11] = assay: In vivo antitumor activity was determined after a dose of 4 mg/kg (ip) using hollow fiber assay with (ip)implanted CH1 cells; assay type: functional, Homo sapiens
Summary of the method: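 CH1 cells trypsinized, seeded at 1 × 10^7 cells/mL into 2-cm PVDF fibers, heat-sealed and incubated 3 days. Fibers then implanted ip in nude mice. Next day a single 4 mg/kg ip dose given, or vehicle (10% DMSO/90% arachis oil). Fibers retrieved six days later; viable cells measured by MTT absorbance at 540 nm and expressed as % treated/control.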

SMILES	IC50 (A2780) [µM]	IC50 (SK-OV-3 [1]) [µM]	IC50 (A2780cisR) [µM]	IC50 (CH1 [2]) [µM]	Subcut score (Mus musculus [3])	Total score (Mus musculus [4])	Ip score (Mus musculus [5])	IC50 (SK-OV-3 [6]) [µM]	IC50 (SK-OV-3 [7]) [µM]	T/C (OVCAR-3)	IC50 (SK-OV-3 [8]) [µM]	RF [9]	IC50 (SK-OV-3 [10]) [µM]	T/C (CH1 [11])
COc1ccc(-c2nc3cc(-c4ccc5[nH]c(-c6ccc(OC)cc6)nc5c4)ccc3[nH]2)cc1	13.5	16.5	5.1	3.8	0	8	8	–	–	–	–	–	–	–
CN(C)CCCOc1ccc(-c2nc3cc(-c4ccc5nc(-c6ccc(OCCCN(C)C)cc6)[nH]c5c4)ccc3[nH]2)cc1	0.235	0.375	0.115	0.24	4	16	12	0.33	0.115	0.56	0.105	5.8	0.1	0.79
Oc1ccc(-c2nc3ccc(-c4ccc5nc(-c6ccc(O)cc6)[nH]c5c4)cc3[nH]2)cc1	4.3	16	2.7	1.05	0	10	10	–	–	–	–	–	–	–
COc1cccc2c1C(=O)c1c(O)c3c(c(O)c1C2=O)C[C@@](O)(C(=O)CO)C[C@@H]3O[C@H]1C[C@H](N)[C@H](O)[C@H](C)O1 [DOXORUBICIN]	–	–	–	–	–	–	–	–	–	–	–	90	–	–
CN1CCN(c2ccc3[nH]c(-c4ccc5[nH]c(-c6ccc(O)cc6)nc5c4)nc3c2)CC1 [HOECHST 33258]	12	> 100	9.5	26.5	–	–	–	–	–	–	–	–	–	–
